Laboratory results from ChEMBL document CHEMBL3045462, “Synthesis and fungicidal activity of novel 4,4'-bis(2' '-aryl-5' '-methyl/unsubstituted-4' '-oxo-thiazolidin-3' '-yl) bibenzyl” (2003).

Assays:
Type in all cases: functional
Details in all cases: read-out: GI
Penicillium citrinum [1] = test: Growth inhibition of Penicillium citrinum at 1000 ppm after 96 hr by poisoned food technique
Procedure, shortened: (§1)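 Poisoned food technique in vitro: test compound mixed into Czapek's agar at 1000, 100 or 10 ppm, then Fusarium oxysporum or Penicillium citrinum grown on the medium. Growth inhibition was scored following previously described methods.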

Penicillium citrinum [2] = test: Growth inhibition of Penicillium citrinum at 100 ppm after 96 hr by poisoned food technique; procedure, shortened: as §1
Fusarium oxysporum [3] = test: Growth inhibition of Fusarium oxysporum at 10 ppm after 96 hr by poisoned food technique; procedure, shortened: as §1
Fusarium oxysporum [4] = test: Growth inhibition of Fusarium oxysporum at 1000 ppm after 96 hr by poisoned food technique; procedure, shortened: as §1
Fusarium oxysporum [5] = test: Growth inhibition of Fusarium oxysporum at 100 ppm after 96 hr by poisoned food technique; procedure, shortened: as §1
Penicillium citrinum [6] = test: Growth inhibition of Penicillium citrinum at 10 ppm after 96 hr by poisoned food technique; procedure, shortened: as §1

SMILES: C(=N\c1ccc(CCc2ccc(/N=C/c3ccccc3)cc2)cc1)/c1ccccc1
- inhibition of growth at 1000 ppm (Penicillium citrinum [1]): 56%
- inhibition of growth at 100 ppm (Penicillium citrinum [2]): 20%
- inhibition of growth at 10 ppm (Fusarium oxysporum [3]): 9%
- inhibition of growth at 1000 ppm (Fusarium oxysporum [4]): 50%
- inhibition of growth at 100 ppm (Fusarium oxysporum [5]): 24%
- inhibition of growth at 10 ppm (Penicillium citrinum [6]): 13%

SMILES: COc1ccc(/C=N/c2ccc(CCc3ccc(/N=C/c4ccc(OC)cc4)cc3)cc2)cc1
- inhibition of growth at 1000 ppm (Penicillium citrinum [1]): 58%
- inhibition of growth at 100 ppm (Penicillium citrinum [2]): 44%
- inhibition of growth at 10 ppm (Fusarium oxysporum [3]): 29%
- inhibition of growth at 1000 ppm (Fusarium oxysporum [4]): 46%
- inhibition of growth at 100 ppm (Fusarium oxysporum [5]): 36%
- inhibition of growth at 10 ppm (Penicillium citrinum [6]): 21%

SMILES: Clc1ccc(/C=N/c2ccc(CCc3ccc(/N=C/c4ccc(Cl)cc4)cc3)cc2)cc1
- inhibition of growth at 1000 ppm (Penicillium citrinum [1]): 88%
- inhibition of growth at 100 ppm (Penicillium citrinum [2]): 30%
- inhibition of growth at 10 ppm (Fusarium oxysporum [3]): 20%
- inhibition of growth at 1000 ppm (Fusarium oxysporum [4]): 83%
- inhibition of growth at 100 ppm (Fusarium oxysporum [5]): 47%
- inhibition of growth at 10 ppm (Penicillium citrinum [6]): 15%

SMILES: COc1ccc(/C=N/c2ccc(CCc3ccc(/N=C/c4ccc(OC)c(OC)c4)cc3)cc2)cc1OC
- inhibition of growth at 1000 ppm (Penicillium citrinum [1]): 42%
- inhibition of growth at 100 ppm (Penicillium citrinum [2]): 27%
- inhibition of growth at 10 ppm (Fusarium oxysporum [3]): 31%
- inhibition of growth at 1000 ppm (Fusarium oxysporum [4]): 55%
- inhibition of growth at 100 ppm (Fusarium oxysporum [5]): 43%
- inhibition of growth at 10 ppm (Penicillium citrinum [6]): 19%

SMILES: Oc1ccccc1/C=N/c1ccc(CCc2ccc(/N=C/c3ccccc3O)cc2)cc1
- inhibition of growth at 1000 ppm (Penicillium citrinum [1]): 50%
- inhibition of growth at 100 ppm (Penicillium citrinum [2]): 33%
- inhibition of growth at 10 ppm (Fusarium oxysporum [3]): 25%
- inhibition of growth at 1000 ppm (Fusarium oxysporum [4]): 62%
- inhibition of growth at 100 ppm (Fusarium oxysporum [5]): 53%
- inhibition of growth at 10 ppm (Penicillium citrinum [6]): 23%

SMILES: COc1cc(/C=N/c2ccc(CCc3ccc(/N=C/c4ccc(O)c(OC)c4)cc3)cc2)ccc1O
- inhibition of growth at 1000 ppm (Penicillium citrinum [1]): 57%
- inhibition of growth at 100 ppm (Penicillium citrinum [2]): 45%
- inhibition of growth at 10 ppm (Fusarium oxysporum [3]): 48%
- inhibition of growth at 1000 ppm (Fusarium oxysporum [4]): 51%
- inhibition of growth at 100 ppm (Fusarium oxysporum [5]): 47%
- inhibition of growth at 10 ppm (Penicillium citrinum [6]): 37%

SMILES: O=C1CS[C@@H](c2ccccc2)N1c1ccc(CCc2ccc(N3C(=O)CS[C@H]3c3ccccc3)cc2)cc1
- inhibition of growth at 1000 ppm (Penicillium citrinum [1]): 51%
- inhibition of growth at 100 ppm (Penicillium citrinum [2]): 20%
- inhibition of growth at 10 ppm (Fusarium oxysporum [3]): 12%
- inhibition of growth at 1000 ppm (Fusarium oxysporum [4]): 55%
- inhibition of growth at 100 ppm (Fusarium oxysporum [5]): 30%
- inhibition of growth at 10 ppm (Penicillium citrinum [6]): 10%

SMILES: COc1ccc([C@@H]2SCC(=O)N2c2ccc(CCc3ccc(N4C(=O)CS[C@H]4c4ccc(OC)cc4)cc3)cc2)cc1
- inhibition of growth at 1000 ppm (Penicillium citrinum [1]): 46%
- inhibition of growth at 100 ppm (Penicillium citrinum [2]): 32%
- inhibition of growth at 10 ppm (Fusarium oxysporum [3]): 24%
- inhibition of growth at 1000 ppm (Fusarium oxysporum [4]): 61%
- inhibition of growth at 100 ppm (Fusarium oxysporum [5]): 50%
- inhibition of growth at 10 ppm (Penicillium citrinum [6]): 17%

SMILES: O=C1CS[C@@H](c2ccc(Cl)cc2)N1c1ccc(CCc2ccc(N3C(=O)CS[C@H]3c3ccc(Cl)cc3)cc2)cc1
- inhibition of growth at 1000 ppm (Penicillium citrinum [1]): 87%
- inhibition of growth at 100 ppm (Penicillium citrinum [2]): 33%
- inhibition of growth at 10 ppm (Fusarium oxysporum [3]): 15%
- inhibition of growth at 1000 ppm (Fusarium oxysporum [4]): 82%
- inhibition of growth at 100 ppm (Fusarium oxysporum [5]): 43%
- inhibition of growth at 10 ppm (Penicillium citrinum [6]): 8%

SMILES: COc1ccc([C@@H]2SCC(=O)N2c2ccc(CCc3ccc(N4C(=O)CS[C@H]4c4ccc(OC)c(OC)c4)cc3)cc2)cc1OC
- inhibition of growth at 1000 ppm (Penicillium citrinum [1]): 67%
- inhibition of growth at 100 ppm (Penicillium citrinum [2]): 50%
- inhibition of growth at 10 ppm (Fusarium oxysporum [3]): 24%
- inhibition of growth at 1000 ppm (Fusarium oxysporum [4]): 38%
- inhibition of growth at 100 ppm (Fusarium oxysporum [5]): 26%
- inhibition of growth at 10 ppm (Penicillium citrinum [6]): 26%

SMILES: O=C1CS[C@@H](c2ccccc2O)N1c1ccc(CCc2ccc(N3C(=O)CS[C@H]3c3ccccc3O)cc2)cc1
- inhibition of growth at 1000 ppm (Penicillium citrinum [1]): 67%
- inhibition of growth at 100 ppm (Penicillium citrinum [2]): 40%
- inhibition of growth at 10 ppm (Fusarium oxysporum [3]): 39%
- inhibition of growth at 1000 ppm (Fusarium oxysporum [4]): 61%
- inhibition of growth at 100 ppm (Fusarium oxysporum [5]): 50%
- inhibition of growth at 10 ppm (Penicillium citrinum [6]): 25%

SMILES: COc1cc([C@@H]2SCC(=O)N2c2ccc(CCc3ccc(N4C(=O)CS[C@H]4c4ccc(O)c(OC)c4)cc3)cc2)ccc1O
- inhibition of growth at 1000 ppm (Penicillium citrinum [1]): 73%
- inhibition of growth at 100 ppm (Penicillium citrinum [2]): 56%
- inhibition of growth at 10 ppm (Fusarium oxysporum [3]): 40%
- inhibition of growth at 1000 ppm (Fusarium oxysporum [4]): 78%
- inhibition of growth at 100 ppm (Fusarium oxysporum [5]): 65%
- inhibition of growth at 10 ppm (Penicillium citrinum [6]): 38%

SMILES: C[C@@H]1S[C@@H](c2ccccc2)N(c2ccc(CCc3ccc(N4C(=O)[C@H](C)S[C@H]4c4ccccc4)cc3)cc2)C1=O
- inhibition of growth at 1000 ppm (Penicillium citrinum [1]): 100%
- inhibition of growth at 100 ppm (Penicillium citrinum [2]): 79%
- inhibition of growth at 10 ppm (Fusarium oxysporum [3]): 59%
- inhibition of growth at 1000 ppm (Fusarium oxysporum [4]): 100%
- inhibition of growth at 100 ppm (Fusarium oxysporum [5]): 81%
- inhibition of growth at 10 ppm (Penicillium citrinum [6]): 53%

SMILES: COc1ccc([C@@H]2S[C@@H](C)C(=O)N2c2ccc(CCc3ccc(N4C(=O)[C@H](C)S[C@H]4c4ccc(OC)cc4)cc3)cc2)cc1
- inhibition of growth at 1000 ppm (Penicillium citrinum [1]): 88%
- inhibition of growth at 100 ppm (Penicillium citrinum [2]): 69%
- inhibition of growth at 10 ppm (Fusarium oxysporum [3]): 41%
- inhibition of growth at 1000 ppm (Fusarium oxysporum [4]): 85%
- inhibition of growth at 100 ppm (Fusarium oxysporum [5]): 62%
- inhibition of growth at 10 ppm (Penicillium citrinum [6]): 45%

SMILES: C[C@@H]1S[C@@H](c2ccc(Cl)cc2)N(c2ccc(CCc3ccc(N4C(=O)[C@H](C)S[C@H]4c4ccc(Cl)cc4)cc3)cc2)C1=O
- inhibition of growth at 1000 ppm (Penicillium citrinum [1]): 68%
- inhibition of growth at 100 ppm (Penicillium citrinum [2]): 42%
- inhibition of growth at 10 ppm (Fusarium oxysporum [3]): 40%
- inhibition of growth at 1000 ppm (Fusarium oxysporum [4]): 75%
- inhibition of growth at 100 ppm (Fusarium oxysporum [5]): 65%
- inhibition of growth at 10 ppm (Penicillium citrinum [6]): 30%

SMILES: COc1ccc([C@@H]2S[C@@H](C)C(=O)N2c2ccc(CCc3ccc(N4C(=O)[C@H](C)S[C@H]4c4ccc(OC)c(OC)c4)cc3)cc2)cc1OC
- inhibition of growth at 1000 ppm (Penicillium citrinum [1]): 63%
- inhibition of growth at 100 ppm (Penicillium citrinum [2]): 55%
- inhibition of growth at 10 ppm (Fusarium oxysporum [3]): 51%
- inhibition of growth at 1000 ppm (Fusarium oxysporum [4]): 71%
- inhibition of growth at 100 ppm (Fusarium oxysporum [5]): 58%
- inhibition of growth at 10 ppm (Penicillium citrinum [6]): 46%

SMILES: C[C@@H]1S[C@@H](c2ccccc2O)N(c2ccc(CCc3ccc(N4C(=O)[C@H](C)S[C@H]4c4ccccc4O)cc3)cc2)C1=O
- inhibition of growth at 1000 ppm (Penicillium citrinum [1]): 78%
- inhibition of growth at 100 ppm (Penicillium citrinum [2]): 65%
- inhibition of growth at 10 ppm (Fusarium oxysporum [3]): 30%
- inhibition of growth at 1000 ppm (Fusarium oxysporum [4]): 88%
- inhibition of growth at 100 ppm (Fusarium oxysporum [5]): 71%
- inhibition of growth at 10 ppm (Penicillium citrinum [6]): 37%

SMILES: COc1cc([C@@H]2S[C@@H](C)C(=O)N2c2ccc(CCc3ccc(N4C(=O)[C@H](C)S[C@H]4c4ccc(O)c(OC)c4)cc3)cc2)ccc1O
- inhibition of growth at 1000 ppm (Penicillium citrinum [1]): 87%
- inhibition of growth at 100 ppm (Penicillium citrinum [2]): 58%
- inhibition of growth at 10 ppm (Fusarium oxysporum [3]): 76%
- inhibition of growth at 1000 ppm (Fusarium oxysporum [4]): 91%
- inhibition of growth at 100 ppm (Fusarium oxysporum [5]): 85%
- inhibition of growth at 10 ppm (Penicillium citrinum [6]): 45%
